This passage reports yeast fitness results from the RNAGym collection of RNA variant scans (doi:10.1126/science.aae0568).

Sequences and labels used below:
B1: tRNA (parent)
chain: GUUCCGUUGGCGUAAUGGUAACGCGUCUCCCUCCUAAGGAGAAGACUGCGGGUUCGAGUCCCGUACGGAACG

Fewer inactive variants are shown than the library holds.

Variants of B1 are the subject of the data set. In words: yeast fitness relative to wild type (ratio to wild type); higher = fitter; tRNA-Arg(CCU), competitive growth, 37 C, YPD. In outline: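 Changes in genotype frequencies gave Darwinian fitness relative to wild type. Frequencies were read by 100-nucleotide paired-end sequencing of gene amplicons before and after pooled Saccharomyces cerevisiae strains, carrying tRNA-Arg(CCU) gene variants at the native locus, were competed in YPD at 37°C for 24 hours in six replicates. A genotype was kept only with ≥ 100 starting reads, and estimates < 0.5 were set to 0.5.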
In the case of GUUCCGUUGGCGUAAUGGUAACGCGUUUCCCUCCUAAGGAGAACACUGCGGGUUCGAGGCCCGUACGGAACG [C27U G44C U59G], the yeast fitness was no more than 0.5.
For GUUCCGUUGGCGUAAUGGUAACGCGUUUCCCUCCUAAGGAGAAGACUGCGCGUUAGAGUCCCGUAUGGAACG [C27U G51C C55A C66U], the yeast fitness amounted to 0.53.
As for GUUCCGUUGGCGUAAUGGUAACGCGUUUCCCCCCUAAGGAGAAGACUGCGGGUUCGAGUCCCGUACGGACCG [C27U U32C A70C], the figure is 0.68.
Take GUUCCGUUGGCGUAAUGGUAACGCGUUUCCCUCCUAAGGAGAAGACUAUGGGUUCGAGUCCCGUACGGAUCG [C27U G48A C49U A70U]: the yeast fitness turned out to be 0.752.
As for GUUCCGUUGGCGUAAUGGUAACGCGUUUCCCUCCUAAGGAGAAGACUGCGGGUUCGACUCCCGUACGGAACG [C27U G58C], the figure is 1.02.
In the case of GUUCCGUUGGCGUAAUGGUAACGCGUUUCCCUCCUAAGGAGAAGACUGCGGGUUCGAAUCCCGUACGGAACG [C27U G58A], the yeast fitness is 0.899.
As for GUUCCGUUGGCGUAAUGGUAACGCGUUUCCCUCCUAAGGAGAAGACUGCGAGAUCGAGUCCCCUACGGAACG [C27U G51A U53A G63C], the figure is no more than 0.5; as for GUUCCGUUGGCGUAAUGGUAACGCGUUUCCCUCCUAAGGAGAAGACUGCGGGUUCGAGUCCCAUGCGGAACG [C27U G63A A65G], no more than 0.5.
In the case of GUUCCGUUGGCGUAAUGGUAACGCGUUUCCCUCCUAAGGAGAAGACCGCGGGUUCGAGUCCCGUACGGUACG [C27U U47C A69U], the yeast fitness was found to be 0.838.
As for GUUCCGUUGGCGUAAUGGUAACGCGUUUCCCCCCUAAGGAAAAGACUGCGGGUUAGAGUCCCCUACGGAACG [C27U U32C G41A C55A G63C], the figure is no more than 0.5; as for GUUCCGUUGGCGUAAUGGUAACGCGUUUCCCUCCUAAGAAGAAGAUUGCGGGUUCGAGUCCCGUACGGAACG [C27U G39A C46U], 0.918; as for GUUCCGUUGGCGUAAUGGUAACGCGUUUCCCUCCUAAGGAGAAGACUGCGGGUUCGAGUUCCGUAUGGAACG [C27U C60U C66U], 0.695.
As to GUUCCGUUGGCGUAAUGGUAACGCGUUUCCCUCCCGAGGAGAAGACUGGGGGUUCGAGUCCCGUACGGAACG [C27U U35C A36G C49G], the yeast fitness was no more than 0.5.
For GUUCCGUUGGCGUAAUGGUAACGCGUUACCCUCCUAAGGUGAAGACUGCGGGUUCGAGUCCCGUACGGAACG [C27U U28A A40U], the yeast fitness came out at 0.671.
With GUUCCGUUGGCGUAAUGGUAACGCGUUUCCCUCCUAAGGAGAAGACUGCGGGUUCGAGUCCCCUACGGAACG [C27U G63C], the yeast fitness came out at 0.715.
On to GUUCCGUUGGCGUAAUGGUAACGCGUUACCCACUUCAGGAGAAGACUACGGGUUCGAGUUCCGUACGGAACG [C27U U28A U32A C34U A36C G48A C60U], for which the yeast fitness was no more than 0.5.
As for GUUCCGUUGGCGUAAUGGUAACGCGUUACCCACUUCAGGAGAAGACUGCGGGUUAGAGUCCCGUACGGAGCG [C27U U28A U32A C34U A36C C55A A70G], the yeast fitness is 0.539.
As to GUUCCGUUGGCGUAAUGGUAACGCGUUUCCCUCCUAAGGAGAACACUGCGGGUUCGAGUCCUGUACGGAACG [C27U G44C C62U], the yeast fitness came out at 0.733.
As for GUUCCGUUGGCGUAAUGGUAACGCGUUUCCCCCCUAAGGAAUAAAUUGCGGGUUCGAAUUCCGUACGGAACG [C27U U32C G41A A42U G44A C46U G58A C60U], the yeast fitness is no more than 0.5.
As for GUUCCGUUGGCGUAAUGGUAACGCGUUUCCCUCCUAACGUGAAGGCUGCGGAUUCGAGUCCCGUCCGGAACG [C27U G38C A40U A45G G52A A65C], the yeast fitness is no more than 0.5.
With GUUCCGUUGGCGUAAUGGUAACGCGUUUCCCAACUAAGGAGAAGACUGCGGGUUCGAGUCCCGUACGGAACG [C27U U32A C33A], the yeast fitness turned out to be 0.51.
In the case of GUUCCGUUGGCGUAAUGGUAACGCGUUUCCCUCCCACGGUGAUGACUGCGGGUUCGAGUCCCGUACGGAACG [C27U U35C A37C A40U A43U], the yeast fitness was no more than 0.5.
Consider GUUCCGUUGGCGUAAUGGUAACGCGUUUCCCUCCUAAGGAGAAGACUGCGCGUUCGAGCCCAGUACGGAACG [C27U G51C U59C C62A], for which the yeast fitness was no more than 0.5.
GUUCCGUUGGCGUAAUGGUAACGCGUUUCCCUCCUAAGGAGAACACUGCGGGUUCGAGUCCCGUACGGAACG [C27U G44C]: the yeast fitness turned out to be 1.03.
Regarding GUUCCGUUGGCGUAAUGGUAACGCGUUUCCCUCCUAAAGAGAAGACUGCGGGUUCGAGUCCCGUAAGGAACG [C27U G38A C66A], the yeast fitness was 0.645.
GUUCCGUUGGCGUAAUGGUAACGCGUUUCCCUCCUAAGGAGAAGACCGCGGGUUCGAGUCCCGUACGGAACG [C27U U47C]: the yeast fitness amounted to 0.975.
On to GUUCCGUUGGCGUAAUGGUAACGCGUUUCCCUCCUAAGGAGAAGACAGCGGGUUCGAGUCCCGUACGGAACG [C27U U47A], for which the yeast fitness was determined as 0.721.
On to GUUCCGUUGGCGUAAUGGUAACGCGUUUCCCUCCUAAGGACAAGACUGCGGGUUCGAGUCCCGCACGGACCG [C27U G41C U64C A70C], for which the yeast fitness was 0.675.
As for GUUCCGUUGGCGUAAUGGUAACGCGUUUCCCUCCUAACGAGAACACUGCGGGUUCGAGUCCCGUACGGAACG [C27U G38C G44C], the yeast fitness amounted to 0.531.
As for GUUCCGUUGGCGUAAUGGUAACGCGUUUCCCUCCUAAGGAGAAGACUGCGGGUUCGAGUCCUGUACGGACCG [C27U C62U A70C], the figure is 0.756; as for GUUCCGUUGGCGUAAUGGUAACGCGUUUCCCUCCUAAGGAGAAGACUGCGGGUUCGAGUCCUGUACGGAACG [C27U C62U], 1.01.
As for GUUCCGUUGGCGUAAUGGUAACGCGUUUCCCUCCUAAGGAGAAGACUGCGGGUUCGAGUCCAGUACGGAACG [C27U C62A], the figure is 0.764; as for GUUCCGUUGGCGUAAUGGUAACGCGUUUCCCUCCUAAGGAGAAGACAGCGGGUUCGAGUCACGUGCGGAACG [C27U U47A C61A A65G], no more than 0.5; as for GUUCCGUUGGCGUAAUGGUAACGCGUUUCCCUCCUAAGGAGAAGACUGCGGGUUCGACUCCCGUACGGCACG [C27U G58C A69C], 1.05.
In the case of GUUCCGUUGGCGUAAUGGUAACGCGUUUCCCUCCUAAGGAGAAGACUGCGCGUUCGAGUCCGGUACGGAACG [C27U G51C C62G], the yeast fitness was no more than 0.5.
As for GUUCCGUUGGCGUAAUGGUAACGCGUUUCCCUCCUAAGGAGAAGACUGCGGGUUCGAGUCCCGUACGUAACG [C27U G68U], the figure is 0.755; as for GUUCCGUUGGCGUAAUGGUAACGCGUUUCCCUCCUAAGGAGAAGACUGCGGGUUCGAGUCCCGUACGCAACG [C27U G68C], 0.757; as for GUUCCGUUGGCGUAAUGGUAACGCGUUUCCCUCCUAAGGAGAAGACUGCGGGUUCGAGUCCCGUACGAAACG [C27U G68A], 0.822.
